Laboratory results taken from ChEMBL document CHEMBL1146220, “Rational optimization of the binding affinity of CD4 targeting peptidomimetics with potential anti HIV activity” (J Med Chem, 2007).
Numbered stars: 1 amine (or outer) side, 2 acyl side, 3 side chain; on linkers, the order of the positions; unused ones are H or OH. Square brackets hold non-standard residues; d marks the D form. Peptide text beside a SMILES is read from it. * marks the point of attachment. Acetyl(2-naphthyloxy) = O=C(COc1ccc2ccccc2c1)*; Alaninol(O-CO) = C[C@@H](COC(=O)[*:2])N[*:1]; NH(1-Adamantyl) = C1C2CC3CC1CC(N*)(C2)C3; X1 = O=C(OC[C@@H]1CCCN1[*:1])[*:2]; X2 = S=C(NC1CC1)OC[C@@H]1CCCN1*; X3 = O=C(COc1cccc2cccnc12)*; NHcHex = C1CCC(N*)CC1; NHcPent = C1CCC(N*)C1; NHtBu = CC(C)(C)N*

How the values were obtained:
[1] = target: T-cell surface glycoprotein CD4 (Homo sapiens, UniProt P01730); test: Binding affinity to CD4 by SPR assay
Summary of the method: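 Test ligands passed over the CD4 SPR surface at a series of concentrations, recording the concentration-dependent maximum response units (RU). Surface regenerated between runs with short pulses of 100 mM H3PO4. Only the lower concentrations (generally up to 50 µM) fitting a one-site binding model were used. KD was taken as the concentration at RUmax/2.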

[2] = Half life by pronase digestion assay; assay type: ADME; conditions: pronase (protease digestion)
Summary of the method: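 Pronase digestion was run at 37 °C. Aliquots were taken at 5, 10, 15, 20 and 30 min and quenched with 1 M acetic acid. Hydrolysis products were identified as M+H+/Na+/K+ ions, and t1/2 was derived from the disappearance time course.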

## CC(C)[C@H](NC(=O)[C@H](CCCCN)NC(=O)COc1cccc2cccnc12)C(=O)NCC(=O)N[C@H](C(=O)N[C@@H](C)COC(=O)NC(C)(C)C)[C@@H](C)O (X3-KVGT[Alaninol(O-CO)]-NHtBu)
[1]
  Kd: 13 µM

## CC(C)[C@H](NC(=O)[C@H](CCCCN)NC(=O)COc1cccc2cccnc12)C(=O)NCC(=O)N[C@H](C(=O)N1CCC[C@H]1COC(=O)NC(C)(C)C)[C@@H](C)O (X3-KVGT[X1]-NHtBu)
[1]
  Kd: 26 µM

## CC(C)[C@H](NC(=O)[C@H](CCCCN)NC(=O)COc1ccc2ccccc2c1)C(=O)NCC(=O)N[C@H](C(=O)N[C@@H](C)COC(=O)NC(C)(C)C)C(C)O (single isomer, unassigned)
[1]
  Kd: 20 µM

## CC(C)[C@H](NC(=O)[C@H](CCCCN)NC(=O)COc1ccc2ccccc2c1)C(=O)NCC(=O)N[C@H](C(=O)N1CCC[C@H]1COC(=S)NC1CC1)[C@@H](C)O ({Acetyl(2-naphthyloxy)}-KVGT-X2)
[1]
  Kd: 27 µM

## CC(C)[C@H](NC(=O)[C@H](CCCCN)NC(=O)COc1ccc2ccccc2c1)C(=O)NCC(=O)N[C@H](C(=O)N[C@@H](C)COC(=O)NC1CCCC1)[C@@H](C)O ({Acetyl(2-naphthyloxy)}-KVGT[Alaninol(O-CO)]-NHcPent)
[1]
  Kd: 62 µM

## CC(C)[C@H](NC(=O)[C@H](CCCCN)NC(=O)COc1ccc2ccccc2c1)C(=O)NCC(=O)N[C@H](C(=O)N[C@@H](C)COC(=O)NC12CC3CC(CC(C3)C1)C2)[C@@H](C)O ({Acetyl(2-naphthyloxy)}-KVGT[Alaninol(O-CO)]-{NH(1-Adamantyl)})
[1]
  Kd: 80 µM

## CC(C)[C@H](NC(=O)[C@H](CCCCN)NC(=O)COc1ccc2ccccc2c1)C(=O)NCC(=O)N[C@H](C(=O)N1CCC[C@H]1COC(=O)NC1CCCCC1)[C@@H](C)O ({Acetyl(2-naphthyloxy)}-KVGT[X1]-NHcHex)
[1]
  Kd: 35 µM
[2]
  half-life: 27.3 min

## CC(C)[C@H](NC(=O)[C@H](CCCCN)NC(=O)COc1ccc2ccccc2c1)C(=O)NCC(=O)N[C@H](C(=O)N1CCC[C@H]1COC(=O)NC1CCCC1)[C@@H](C)O ({Acetyl(2-naphthyloxy)}-KVGT[X1]-NHcPent)
[1]
  Kd: 16 µM

## CC(C)[C@H](NC(=O)[C@H](CCCCN)NC(=O)COc1ccc2ccccc2c1)C(=O)NCC(=O)N[C@H](C(=O)N1CCC[C@H]1COC(=O)NC(C)(C)C)[C@@H](C)O ({Acetyl(2-naphthyloxy)}-KVGT[X1]-NHtBu)
[1]
  Kd: 6 µM

## CCOC(=O)CNC(=O)OC[C@@H]1CCCN1C(=O)[C@@H](NC(=O)CNC(=O)[C@@H](NC(=O)[C@H](CCCCN)NC(=O)COc1ccc2ccccc2c1)C(C)C)[C@@H](C)O ({Acetyl(2-naphthyloxy)}-KVGT[X1]G-OEt)
[1]
  Kd: 26 µM
[2]
  half-life: 23 min

## H-NMWQKVGTPL-OH
[1]
  Kd: 6000 µM
[2]
  half-life: 6 min
